{
  "source": "ChEMBL document CHEMBL1212799",
  "about": "(2010)",
  "key": {"[1]": {"test_system": "Pseudomonas aeruginosa", "test": "fT>MIC in Pseudomonas aeruginosa isolate 762 at 2 gram for every 8 hrs administered as 3 hrs infusion measured over 0-8 hrs in in vitro pharmcodynamic model", "assay_type": "functional"}, "[2]": {"test_system": "Klebsiella pneumoniae", "test": "fT>MIC in Klebsiella pneumoniae isolate 368 at 2 gram for every 8 hrs administered as 3 hrs infusion measured over 0-8 hrs in in vitro pharmcodynamic model", "assay_type": "functional", "method_in_brief": "(§1)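 Samples assayed by HPLC (linear 0.25–40 µg/ml). Time free drug stayed above the modal triplicate broth-microdilution MIC (CLSI) calculated for each 8-h interval.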"}, "[3]": {"test_system": "Klebsiella pneumoniae", "test": "fT>MIC in Klebsiella pneumoniae isolate 375 at 2 gram for every 8 hrs administered as 3 hrs infusion measured over 16-24 hrs in in vitro pharmcodynamic model", "assay_type": "functional"}, "[4]": {"test_system": "Klebsiella pneumoniae", "test": "fT>MIC in Klebsiella pneumoniae isolate 377 at 2 gram for every 8 hrs administered as 3 hrs infusion measured over 0-8 hrs in in vitro pharmcodynamic model", "assay_type": "functional"}, "[5]": {"test_system": "Pseudomonas aeruginosa", "test": "Antibacterial activity against Pseudomonas aeruginosa isolate 762 assessed as reduction of bacterial count at 16 ug/ml within 6 hrs in vitro pharmacodynamic model", "assay_type": "functional"}, "[6]": {"test_system": "Klebsiella pneumoniae", "test": "Antibacterial activity against Klebsiella pneumoniae isolate 334 assessed as reduction of bacterial count at 32 ug/ml within 6 hrs in vitro pharmacodynamic model", "assay_type": "functional"}, "[7]": {"test_system": "Pseudomonas aeruginosa", "test": "Antibacterial activity against Pseudomonas aeruginosa isolate 1030 assessed as reduction of bacterial count at 8 ug/ml within 6 hrs in vitro pharmacodynamic model", "assay_type": "functional"}, "[8]": {"test_system": "Klebsiella pneumoniae", "test": "fT>MIC in Klebsiella pneumoniae isolate 361 at 2 gram for every 8 hrs administered as 3 hrs infusion measured over 0-8 hrs in in vitro pharmcodynamic model", "assay_type": "functional", "method_in_brief": "as §1"}, "[9]": {"test_system": "Klebsiella pneumoniae", "test": "fT>MIC in Klebsiella pneumoniae isolate 361 at 2 gram for every 8 hrs administered as 3 hrs infusion measured over 16-24 hrs in in vitro pharmcodynamic model", "assay_type": "functional", "method_in_brief": "as §1"}, "[10]": {"test_system": "Klebsiella pneumoniae", "test": "fT>MIC in Klebsiella pneumoniae isolate 357 at 2 gram for every 8 hrs administered as 3 hrs infusion measured over 8-16 hrs in in vitro pharmcodynamic model", "assay_type": "functional", "method_in_brief": "as §1"}, "[11]": {"test_system": "Klebsiella pneumoniae", "test": "fT>MIC in Klebsiella pneumoniae isolate 334 at 2 gram for every 8 hrs administered as 3 hrs infusion measured over 0-8 hrs in in vitro pharmcodynamic model", "assay_type": "functional", "method_in_brief": "as §1"}, "[12]": {"test_system": "Pseudomonas aeruginosa", "test": "Antibacterial activity against Pseudomonas aeruginosa isolate 1038 assessed as reduction of bacterial count at 8 ug/ml within 6 hrs in vitro pharmacodynamic model", "assay_type": "functional"}, "[13]": {"test_system": "Pseudomonas aeruginosa", "test": "fT>MIC in Pseudomonas aeruginosa isolate 988 at 2 gram for every 8 hrs administered as 3 hrs infusion measured over 0-8 hrs in in vitro pharmcodynamic model", "assay_type": "functional"}, "[14]": {"test_system": "Klebsiella pneumoniae", "test": "fT>MIC in Klebsiella pneumoniae isolate 375 at 2 gram for every 8 hrs administered as 3 hrs infusion over 24 hrs in in vitro pharmcodynamic model", "assay_type": "functional"}, "[15]": {"test_system": "Pseudomonas aeruginosa", "test": "fT>MIC in Pseudomonas aeruginosa isolate 896 at 2 gram for every 8 hrs administered as 3 hrs infusion measured over 16-24 hrs in in vitro pharmcodynamic model", "assay_type": "functional"}, "[16]": {"test_system": "Pseudomonas aeruginosa", "test": "fT>MIC in Pseudomonas aeruginosa isolate 1038 at 2 gram for every 8 hrs administered as 3 hrs infusion measured over 0-8 hrs in in vitro pharmcodynamic model", "assay_type": "functional"}, "[17]": {"test_system": "Klebsiella pneumoniae", "test": "fT>MIC in Klebsiella pneumoniae isolate 353 at 2 gram for every 8 hrs administered as 3 hrs infusion measured over 16-24 hrs in in vitro pharmcodynamic model", "assay_type": "functional, isoalte 353", "method_in_brief": "as §1"}, "[18]": {"test_system": "Klebsiella pneumoniae", "test": "fT>MIC in Klebsiella pneumoniae isolate 334 at 2 gram for every 8 hrs administered as 3 hrs infusion measured over 16-24 hrs in in vitro pharmcodynamic model", "assay_type": "functional", "method_in_brief": "as §1"}, "[19]": {"test_system": "Klebsiella pneumoniae", "test": "fT>MIC in Klebsiella pneumoniae isolate 357 at 2 gram for every 8 hrs administered as 3 hrs infusion measured over 16-24 hrs in in vitro pharmcodynamic model", "assay_type": "functional", "method_in_brief": "as §1"}, "[20]": {"test_system": "Klebsiella pneumoniae", "test": "Antibacterial activity against Klebsiella pneumoniae isolate 368 in vitro pharmacodynamic model", "assay_type": "functional", "method_in_brief": "(§2)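 Simulated peak 38.4 µg/ml, trough 3.04 µg/ml. CAMHB at 37°C, 10^6 CFU/ml from overnight culture, drug started at 0.5 h. Two treated models plus one growth control. Change in log10 CFU/ml over 24 h on blood agar. Detection limit 10^1 CFU/ml.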"}, "[21]": {"test_system": "Pseudomonas aeruginosa", "test": "Antibacterial activity against Pseudomonas aeruginosa isolate 1177 in vitro pharmacodynamic model", "assay_type": "functional", "method_in_brief": "as §2"}, "[22]": {"test_system": "Klebsiella pneumoniae", "test": "fT>MIC in Klebsiella pneumoniae isolate 354 at 2 gram for every 8 hrs administered as 3 hrs infusion measured over 16-24 hrs in in vitro pharmcodynamic model", "assay_type": "functional", "method_in_brief": "as §1"}, "[23]": {"test_system": "Klebsiella pneumoniae", "test": "fT>MIC in Klebsiella pneumoniae isolate 360 at 2 gram for every 8 hrs administered as 3 hrs infusion over 24 hrs in in vitro pharmcodynamic model", "assay_type": "functional", "method_in_brief": "as §1"}, "[24]": {"test_system": "Pseudomonas aeruginosa", "test": "fT>MIC in Pseudomonas aeruginosa isolate 1030 at 2 gram for every 8 hrs administered as 3 hrs infusion measured over 8-16 hrs in in vitro pharmcodynamic model", "assay_type": "functional"}, "[25]": {"test_system": "Klebsiella pneumoniae", "test": "Antibacterial activity against Klebsiella pneumoniae isolate 354 in vitro pharmacodynamic model", "assay_type": "functional", "method_in_brief": "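Inoculum 10^6 CFU/ml; dosing began 0.5 h after inoculation. Two treated models plus one untreated control per isolate; blood-agar counts; change in log10 CFU/ml over 24 h (detection limit 10^1); drug levels checked by HPLC.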"}, "[26]": {"test_system": "Pseudomonas aeruginosa", "test": "Antibacterial activity against Pseudomonas aeruginosa isolate 1030 in vitro pharmacodynamic model", "assay_type": "functional", "method_in_brief": "as §2"}, "[27]": {"test_system": "Klebsiella pneumoniae", "test": "fT>MIC in Klebsiella pneumoniae isolate 354 at 2 gram for every 8 hrs administered as 3 hrs infusion measured over 8-16 hrs in in vitro pharmcodynamic model", "assay_type": "functional", "method_in_brief": "as §1"}, "[28]": {"test_system": "Klebsiella pneumoniae", "test": "Antibacterial activity against Klebsiella pneumoniae isolate 368 assessed as reduction of bacterial count at 32 ug/ml within 6 hrs in vitro pharmacodynamic model", "assay_type": "functional"}, "[29]": {"test_system": "Klebsiella pneumoniae", "test": "Antibacterial activity against Klebsiella pneumoniae isolate 377 in vitro pharmacodynamic model", "assay_type": "functional", "method_in_brief": "as §2"}, "[30]": {"test_system": "Klebsiella pneumoniae", "test": "Antibacterial activity against Klebsiella pneumoniae isolate 328A assessed as reduction of bacterial count at 8 ug/ml within 6 hrs in vitro pharmacodynamic model", "assay_type": "functional"}, "[31]": {"test_system": "Klebsiella pneumoniae", "test": "fT>MIC in Klebsiella pneumoniae isolate 377 at 2 gram for every 8 hrs administered as 3 hrs infusion measured over 16-24 hrs in in vitro pharmcodynamic model", "assay_type": "functional"}, "[32]": {"test_system": "Klebsiella pneumoniae", "test": "fT>MIC in Klebsiella pneumoniae isolate 334 at 2 gram for every 8 hrs administered as 3 hrs infusion measured over 8-16 hrs in in vitro pharmcodynamic model", "assay_type": "functional", "method_in_brief": "as §1"}, "[33]": {"test_system": "Pseudomonas aeruginosa", "test": "fT>MIC in Pseudomonas aeruginosa isolate 896 at 2 gram for every 8 hrs administered as 3 hrs infusion measured over 8-16 hrs in in vitro pharmcodynamic model", "assay_type": "functional"}, "[34]": {"test_system": "Klebsiella pneumoniae", "test": "fT>MIC in Klebsiella pneumoniae isolate 357 at 2 gram for every 8 hrs administered as 3 hrs infusion over 24 hrs in in vitro pharmcodynamic model", "assay_type": "functional", "method_in_brief": "as §1"}, "[35]": {"test_system": "Klebsiella pneumoniae", "test": "fT>MIC in Klebsiella pneumoniae isolate 377 at 2 gram for every 8 hrs administered as 3 hrs infusion over 24 hrs in in vitro pharmcodynamic model", "assay_type": "functional"}, "[36]": {"test_system": "Klebsiella pneumoniae", "test": "fT>MIC in Klebsiella pneumoniae isolate 368 at 2 gram for every 8 hrs administered as 3 hrs infusion over 24 hrs in in vitro pharmcodynamic model", "assay_type": "functional"}, "[37]": {"test_system": "Pseudomonas aeruginosa", "test": "fT>MIC in Pseudomonas aeruginosa isolate 1177 at 2 gram for every 8 hrs administered as 3 hrs infusion measured over 8-16 hrs in in vitro pharmcodynamic model", "assay_type": "functional"}, "[38]": {"test_system": "Pseudomonas aeruginosa", "test": "fT>MIC in Pseudomonas aeruginosa isolate 762 at 2 gram for every 8 hrs administered as 3 hrs infusion over 24 hrs in in vitro pharmcodynamic model", "assay_type": "functional"}, "[39]": {"test_system": "Klebsiella pneumoniae", "test": "fT>MIC in Klebsiella pneumoniae isolate 375 at 2 gram for every 8 hrs administered as 3 hrs infusion measured over 0-8 hrs in in vitro pharmcodynamic model", "assay_type": "functional"}},
  "data": [
    {"smiles": "C[C@@H](O)[C@H]1C(=O)N2C(C(=O)O)=C(S[C@@H]3CN[C@H](C(=O)N(C)C)C3)[C@H](C)[C@H]12", "note": "[MEROPENEM]", "values": [
      {"measurement": "fT>MIC", "setting": "[1]", "value": 50, "unit": "%"},
      {"measurement": "fT>MIC", "setting": "[2]", "value": 0, "unit": "%"},
      {"measurement": "fT>MIC", "setting": "[3]", "value": 0, "unit": "%"},
      {"measurement": "fT>MIC", "setting": "[4]", "value": 100, "unit": "%"},
      {"measurement": "log10cfu", "setting": "[5]", "value": ">=3"},
      {"measurement": "log10cfu", "setting": "[6]", "value": ">3"},
      {"measurement": "log10cfu", "setting": "[7]", "value": ">=3"},
      {"measurement": "fT>MIC", "setting": "[8]", "value": 0, "unit": "%"},
      {"measurement": "fT>MIC", "setting": "[9]", "value": 0, "unit": "%"},
      {"measurement": "fT>MIC", "setting": "[10]", "value": 0, "unit": "%"},
      {"measurement": "fT>MIC", "setting": "[11]", "value": 0, "unit": "%"},
      {"measurement": "log10cfu", "setting": "[12]", "value": ">=3"},
      {"measurement": "fT>MIC", "setting": "[13]", "value": 47, "unit": "%"},
      {"measurement": "fT>MIC", "setting": "[14]", "value": 16, "unit": "%"},
      {"measurement": "fT>MIC", "setting": "[15]", "value": 56, "unit": "%"},
      {"measurement": "fT>MIC", "setting": "[16]", "value": 94, "unit": "%"},
      {"measurement": "fT>MIC", "setting": "[17]", "value": 0, "unit": "%"},
      {"measurement": "fT>MIC", "setting": "[18]", "value": 0, "unit": "%"},
      {"measurement": "fT>MIC", "setting": "[19]", "value": 0, "unit": "%"},
      {"measurement": "MIC", "setting": "[20]", "value": 32, "unit": "µg/mL"},
      {"measurement": "MIC", "setting": "[21]", "value": 8, "unit": "µg/mL"},
      {"measurement": "fT>MIC", "setting": "[22]", "value": 3, "unit": "%"},
      {"measurement": "fT>MIC", "setting": "[23]", "value": 47, "unit": "%"},
      {"measurement": "fT>MIC", "setting": "[24]", "value": 78, "unit": "%"},
      {"measurement": "MIC", "setting": "[25]", "value": 8, "unit": "µg/mL"},
      {"measurement": "MIC", "setting": "[26]", "value": 8, "unit": "µg/mL"},
      {"measurement": "fT>MIC", "setting": "[27]", "value": 56, "unit": "%"},
      {"measurement": "log10cfu", "setting": "[28]", "value": ">3"},
      {"measurement": "MIC", "setting": "[29]", "value": 2, "unit": "µg/mL"},
      {"measurement": "log10cfu", "setting": "[30]", "value": ">3"},
      {"measurement": "fT>MIC", "setting": "[31]", "value": 100, "unit": "%"},
      {"measurement": "fT>MIC", "setting": "[32]", "value": 0, "unit": "%"},
      {"measurement": "fT>MIC", "setting": "[33]", "value": 63, "unit": "%"},
      {"measurement": "fT>MIC", "setting": "[34]", "value": 47, "unit": "%"},
      {"measurement": "fT>MIC", "setting": "[35]", "value": 100, "unit": "%"},
      {"measurement": "fT>MIC", "setting": "[36]", "value": 16, "unit": "%"},
      {"measurement": "fT>MIC", "setting": "[37]", "value": 78, "unit": "%"},
      {"measurement": "fT>MIC", "setting": "[38]", "value": 47, "unit": "%"},
      {"measurement": "fT>MIC", "setting": "[39]", "value": 0, "unit": "%"}
    ]}
  ]
}
